Compound activity deposited in PubChem BioAssay by The Scripps Research Institute Molecular Screening Center.
PRMT1 inh: PRMT1 (human) inhibition, primary screen; recombinant PRMT1, activity-based probe fluorescence polarization; inhibition, % at 2.79 µM; 370,000 tested, 1.3% active; AID 652257;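 active means inhibition above about 21% made by adding two undisclosed values, limit read from the data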
RBBP9 inh: inhibitors of human serine hydrolase RBBP9 | AID 1515 | 220,000 tested, 0.2% active | O75884 | recombinant RBBP9, FP-Rh probe fluorescence polarization | inhibition, % at 7.94 µM;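 active means inhibition above the campaign mean of all tested compounds plus 3 SD, cut at about 14% in these data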;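 further: plate controls were DMSO wells with RBBP9 for no effect and wells lacking RBBP9 protein for full effect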
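Test system – recombinant human RBBP9 · Input – RBBP9 2.5 µM in dispensing solution, pre-mixing · Medium – Tris buffer pH 8.0, NaCl, Pluronic · Schedule – preincubation 30 min plus labeling 45 min at 25 °C · Measured by – fluorescence polarization · Measure – % inhibition · Controls – DMSO and no-protein wells · Replicates – one well per compound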
ABHD5-PLIN5 inh: blocks binding of human ABHD5 to perilipin-5 | Split G. princeps luciferase complementation, luminescence, 4 h | inhibition, % at 4 µM | 360,000 tested, 0.78% active;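 active means inhibition above the mean inhibition across every tested compound plus 3 SD, cut at about 22% in these data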;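 further: 0% = DMSO only wells and the 100% control is not disclosed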
UHRF1 MBD2 ctr: UHRF1 methyl-DNA binding inhibition. Q96T88. UHRF1 binding to methylated oligo, TR-FRET. inhibition, % at 4.4 µM. 370,000 tested, 0.75% active; in the data active means inhibition above about 21%;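 further: UHRF1 SRA domain binding a hemimethylated CpG hairpin DNA probe; 0% = median of test compound wells and 100% = reference inhibitor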
Target sequence (Q96T88 whole entry, looked up, the tested form may be a part): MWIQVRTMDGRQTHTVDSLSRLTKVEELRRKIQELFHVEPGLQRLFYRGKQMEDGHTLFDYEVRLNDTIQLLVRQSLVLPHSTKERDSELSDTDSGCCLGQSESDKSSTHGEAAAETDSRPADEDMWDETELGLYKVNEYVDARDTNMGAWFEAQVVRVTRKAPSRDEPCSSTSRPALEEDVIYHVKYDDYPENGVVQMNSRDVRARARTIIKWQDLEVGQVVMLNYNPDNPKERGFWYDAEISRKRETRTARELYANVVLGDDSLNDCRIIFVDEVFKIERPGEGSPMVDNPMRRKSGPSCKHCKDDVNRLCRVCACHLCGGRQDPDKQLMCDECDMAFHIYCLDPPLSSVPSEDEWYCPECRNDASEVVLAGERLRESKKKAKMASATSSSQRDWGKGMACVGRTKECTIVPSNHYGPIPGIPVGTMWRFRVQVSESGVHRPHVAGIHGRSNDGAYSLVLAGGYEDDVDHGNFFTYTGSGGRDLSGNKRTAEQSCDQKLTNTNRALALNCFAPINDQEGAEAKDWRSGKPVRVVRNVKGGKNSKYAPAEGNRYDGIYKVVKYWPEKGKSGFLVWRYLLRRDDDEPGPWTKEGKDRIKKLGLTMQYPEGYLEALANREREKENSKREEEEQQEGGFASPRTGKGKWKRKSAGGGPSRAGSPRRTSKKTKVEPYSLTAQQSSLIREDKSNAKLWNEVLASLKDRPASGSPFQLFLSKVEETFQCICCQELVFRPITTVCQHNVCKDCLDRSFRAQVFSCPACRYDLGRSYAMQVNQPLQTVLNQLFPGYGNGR
MBD2 inh: MBD2-methylated oligo binding inhibition; Q9UBB5; TR-FRET, MBD2 binding to methylated oligonucleotide; inhibition, % at 4.4 µM; 370,000 tested, 0.31% active; AID 686964; in the data active means inhibition above about 13%
LEDGF integ inh: blocks HIV-1 LEDGF/p75-dependent DNA integration; TR-FRET IN-LEDGF/p75 DNA integration, Eu/Cy5; inhibition, % at 3.7 µM; AID 743269; 370,000 tested, 0.64% active;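 active means inhibition above the screen-wide mean plus 3 SD, cut at about 13% in these data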;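 further: signal is the Cy5 over europium emission ratio at 671 and 618 nm; 0% = plate median of compound wells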
ABHD5 PLIN5 conf: ABHD5-PLIN5 interaction inhibition, confirmed. AID 651612. shares compounds with ABHD5-PLIN5 inh. inhibition, % at 4 µM. biochemical ABHD5-PLIN5 interaction, luminescence. 2,200 tested, 67% active; in the data active means inhibition above about 23%;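 further: 0% = DMSO vehicle wells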
HNF4 counter: counter-screen for ABHD5-PLIN5 inhibitors: HNF4 split-luciferase | HNF4 dimerization, luminescence, biochemical | 2,200 tested, 77% active | inhibition, % at 4 µM | shares compounds with ABHD5-PLIN5 inh;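 active means mean inhibition across replicate wells exceeding the computed hit threshold, cut at about 13% in these data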;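 further: light from luciferase halves that rejoin when HNF4 fusion proteins dimerize; 0% = DMSO only wells and the 100% control is not given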
Starred values were filed as active, the others as inactive; nt = no result given. Sampled rows, rich in hits. Any-hit rate of the full collection: about 3.1%.

SMILES	PRMT1 inh	RBBP9 inh	ABHD5-PLIN5 inh	UHRF1 MBD2 ctr	MBD2 inh	LEDGF integ inh	ABHD5 PLIN5 conf	HNF4 counter
Nc1c2c(nc3ccccc13)CCCC2	-3	-4	-3	2	-2	-1	nt	nt
COC(=O)[C@]12C[C@H](CC(=O)NCc3cccc4ccccc34)C(=O)N(Cc3ccco3)C1=C[C@H](COCc1ccccc1)O[C@@H]2C	0	nt	nt	4	0	7	nt	nt
O=C(COC(=O)c1ccc(O)cc1)NCCCc1ccccc1	-6	-11	-2	-3	0	0	nt	nt
COc1ccc2c(c1)O/C(=C\c1ccco1)C2=O	10	3	9	-6	-4	2	nt	nt
O=C(NCc1ccco1)c1ccc2c(c1)C(=O)c1ccccc1-2	9	4	33*	-18	-6	-1	46*	49*
Oc1c(Cl)cc(Cl)cc1C=Nc1ccc(N2CCOCC2)cc1	4	nt	-1	3	3	6	nt	nt
COc1cccc(NC(=O)Nc2c(-c3ccc(C(F)(F)F)cc3)nc3ncccn23)c1	-5	nt	nt	-3	3	3	nt	nt
C=CCN(CC#Cc1ccc(C(F)(F)F)cc1)Cc1ccc(OC)cc1OC	-3	nt	nt	4	-2	-1	nt	nt
O=C(Cc1c[nH]c2ccccc12)Nc1ccc(Nc2cccnc2)c(-c2cc(F)cc(F)c2)c1	0	nt	nt	-3	4	-5	nt	nt
Cn1c(-c2ccccc2)c(C(=O)CCl)c2ccccc21	2	4	24*	0	4	-1	37*	22*
CCCCCNC(=O)C(c1cc2ccccc2o1)n1c(=O)c(-c2ccco2)nc2ccccc21 (configuration not stated)	17	nt	94*	4	-1	3	85*	14*
CC(C)N1C/C(=C/c2ccsc2)C(=O)/C(=C/c2ccsc2)C1	0	-11	28*	-4	-3	0	85*	78*
O=c1cccc(-c2ccccc2)[nH]1	0	-6	-2	-1	-2	-1	nt	nt
CCOC(=O)[C@]12CCCCC/C=C\1N(Cc1ccc(OC)cc1)C(=O)[C@H]2CC(=O)NCC1CCCCC1	-1	nt	nt	4	0	-3	nt	nt
CN1CCN(CC#CCn2c3ccccc3c3ccccc32)CC1	0	-5	23*	2	0	0	12	1
CN(C)CCNC(=O)/C(=C/c1ccc(-c2ccc(Cl)cc2)o1)NC(=O)c1ccccc1	1	-6	25*	2	3	2	13	4
COC(=O)[C@H](Cc1ccccc1)N1CC(N2CCCC2)CS1(=O)=O (some centres not stated)	2	nt	nt	1	0	0	nt	nt
Cc1ccc2c(c1)/C(=C/c1ccccc1F)C(=O)N2	0	nt	31*	0	-1	0	44*	39*
Cc1cccc(-n2c3nc(=O)[nH]c(=O)c-3cc3cc([N+](=O)[O-])ccc32)c1	2	-6	10	-3	-7	4	nt	nt
Cc1ccc(C(=O)c2coc3c2C(=O)C(=O)c2ccccc2-3)cc1	0	0	85*	-1	-10	-2	94*	65*
CC(=O)NC(CSC(CC(=O)c1ccco1)c1ccc(C)cc1)C(=O)O (configuration not stated)	10	-5	50*	-4	6	-3	40*	40*
O=C(COc1ccc(Cl)cc1)Nc1ncc([N+](=O)[O-])s1	-1	-2	0	2	-3	5	nt	nt
C=CCn1c(SCC(=O)Nc2ccc(F)cc2)nnc1-c1cnccn1	-3	nt	-4	0	-1	-1	nt	nt
CN(C)CCN(Cc1ccco1)c1ccccn1	-5	nt	46*	1	3	1	35*	0
O=C(CCS(=O)(=O)c1ccc(Br)cc1)NCCc1ccccc1	7	nt	0	5	3	-2	nt	nt
SMILES	PRMT1 inh	RBBP9 inh	ABHD5-PLIN5 inh	UHRF1 MBD2 ctr	MBD2 inh	LEDGF integ inh	ABHD5 PLIN5 conf	HNF4 counter
CCC1(C)N=C(c2ccc3c(c2)OCO3)CC(c2ccccc2O)N1 (configuration not stated)	-2	7	50*	-5	-6	2	91*	65*
C/C(=N\OCc1ccc(C#N)cc1)c1ccc(S(=O)(=O)N(C)C)cc1	2	nt	4	0	-2	-4	nt	nt
CC1=CC2C(C(O)CC3(C)C2CC(C)C32OCOC23COCO3)C2(C)C/C(=C\O)C(=O)C=C12 (configuration not stated)	4	nt	32*	-3	-1	7	42*	9
Cc1ccccc1OCC(=O)NCCc1nc2ccccc2[nH]1	5	7	-4	1	-2	1	nt	nt
Cc1ccc(C(=O)Nc2ccc(F)cc2)o1	-4	-5	10	0	0	-2	nt	nt
O=C(/C=C/c1cccs1)c1cc(Cl)ccc1O	3	-5	10	1	2	0	nt	nt
Fc1ccc2nc(-c3ccc(CN4CCC(c5nc6ccccc6[nH]5)CC4)cc3)c(-c3ccccc3)nc2c1	-2	nt	nt	-1	8	2	nt	nt
COc1ccc2c(c1)/C(=C\c1cccc(/C=C3/C(=O)Nc4ccc(OC)cc43)n1)C(=O)N2	-1	nt	51*	-2	1	-3	100*	98*
COc1cc(C=NN2CCN(C(c3ccccc3)c3ccccc3)CC2)cc(OC)c1OC(C)=O	-1	nt	nt	0	2	-3	nt	nt
Cc1nc(SCC(=O)N2CCCc3ccccc32)c2oc3ccccc3c2n1	0	8	2	4	-1	2	nt	nt
Oc1ccccc1C1CC(c2cccs2)=NC(c2cccc(Br)c2)N1 (configuration not stated)	10	-7	45*	10	0	-4	23*	49*
COC(=O)N1C[C@H](OCc2ccccc2)[C@H]2C[C@@H]1c1ccccc1O2	6	nt	nt	2	-4	-1	nt	nt
CN(Cc1cn(CC2CCCCC2)nn1)S(=O)(=O)c1ccccc1Br	2	nt	nt	11	9	-2	nt	nt
O=C(N/N=C/C(Br)=C/c1ccccc1)c1cc(-c2ccco2)[nH]n1	14	-20	25*	-1	3	1	22*	72*
Cc1ccc2nc(-c3cccc(Br)c3)c(Cc3ccccc3C(F)(F)F)n2c1	-7	nt	-6	1	-5	5	nt	nt
